Experimental data: ChEMBL document CHEMBL1255304, “In vitro phenotypic susceptibility of human immunodeficiency virus type 2 clinical isolates to protease inhibitors” (Antimicrob Agents Chemother, 2008)

Assays:
[1] = test system: Human immunodeficiency virus 2; experiment: Antiviral activity against HIV 2 subtype H expressing 10I-34E-40P-41Y-60H-63N-70T-73G-82F-89L-92E protease gene sequence from HIV2 infected patient plasma and PBMC obtained at T1 during compound treatment measured after 13 months; format: functional, organism-based; settings: Human immunodeficiency virus 2, subtype H
In short: (§1)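 Virus isolated by PBMC coculture from patient samples taken before (T0) or during (T1, T2) protease inhibitor exposure, with protease genes sequenced from plasma and PBMC isolates. Susceptibility was tested in the ANRS PBMC assay, and the 50% inhibitory concentration (IC50) was reported.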

[2] = test system: Human immunodeficiency virus 2; experiment: Antiviral activity against HIV 2 subtype A clinical isolate expressing 14H-40D-70K-72R/K-91T/S protease gene sequence from HIV2 infected patient plasma and PBMC obtained before compound treatment measured after 13 months; format: functional, organism-based; settings: Human immunodeficiency virus 2, subtype A; in short: as §1
[3] = test system: Human immunodeficiency virus 2; experiment: Antiviral activity against HIV 2 subtype B clinical isolate expressing 14Y-19P-33I-61N-71I-75M-84V-90M protease gene sequence from HIV2 infected patient plasma and PBMC obtained at T1 during compound treatment measured after 13 months; format: functional, organism-based; settings: Human immunodeficiency virus 2, subtype B\r\n; in short: as §1
[4] = test system: Human immunodeficiency virus 2; experiment: Antiviral activity against Human immunodeficiency virus type 2 (ISOLATE ROD) after 13 months; format: functional, organism-based; settings: Human immunodeficiency virus 2, ISOLATE ROD
In short: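 Reference strain ROD was tested in the ANRS PBMC assay alongside the clinical isolates, and the 50% inhibitory concentration (IC50) was reported.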

[5] = test system: Human immunodeficiency virus 2; experiment: Antiviral activity against HIV 2 subtype H expressing 10I-40P-41Y-60H-63N-70T-73G-89L-92E protease gene sequence from HIV2 infected patient plasma and PBMC obtained before compound treatment measured after 13 months; format: functional, organism-based; settings: Human immunodeficiency virus 2, subtype H; in short: as §1
[6] = Antiviral activity against Human immunodeficiency virus type 1 (BRU ISOLATE) after […]; format: functional; settings: Human immunodeficiency virus 1
[7] = test system: Human immunodeficiency virus 2; experiment: Antiviral activity against HIV 2 subtype A clinical isolate expressing 14H-60K/N-65E protease gene sequence from HIV2 infected patient plasma and PBMC obtained before compound treatment measured after 13 months; format: functional, organism-based; settings: Human immunodeficiency virus 2, subtype A; in short: as §1
[8] = test system: Human immunodeficiency virus 2; experiment: Antiviral activity against HIV 2 subtype A clinical isolate expressing 5L/F-14Y/H-17G/D-43T-54I/M-62V/A-70R/K-71I protease gene sequence from HIV2 infected patient plasma and PBMC obtained at T1 during compound treatment measured after 13 months; format: functional, organism-based; settings: Human immunodeficiency virus 2, subtype A; in short: as §1
[9] = test system: Human immunodeficiency virus 2; experiment: Antiviral activity against HIV 2 subtype A clinical isolate expressing 14H-17D-43T-68N/D protease gene sequence from HIV2 infected patient plasma and PBMC obtained before compound treatment measured after 13 months; format: functional, organism-based; settings: Human immunodeficiency virus 2, subtype A; in short: as §1
[10] = test system: Human immunodeficiency virus 2; experiment: Antiviral activity against HIV 2 subtype B clinical isolate expressing 12T-14Y-19P-40N-41D-61N-62I-96S-99L protease gene sequence from HIV2 infected patient plasma and PBMC obtained before compound treatment measured after 13 months; format: functional, organism-based; settings: Human immunodeficiency virus 2, subtype B\r\n; in short: as §1
[11] = test system: Human immunodeficiency virus 2; experiment: Antiviral activity against HIV 2 subtype A clinical isolate expressing 10I-17D-40D-43I-46V-66V/A-70R/K protease gene sequence from HIV2 infected patient plasma and PBMC obtained before compound treatment measured after 13 months; format: functional, organism-based; settings: Human immunodeficiency virus 2, subtype A; in short: as §1
[12] = test system: Human immunodeficiency virus 2; experiment: Antiviral activity against HIV 2 subtype A clinical isolate expressing 10V/I-40D-43I-56V-70K-82F-84V-89V-90M protease gene sequence from HIV2 infected patient plasma and PBMC obtained at T2 during compound treatment measured after 3 months; format: functional, organism-based; settings: Human immunodeficiency virus 2, subtype A; in short: as §1
[13] = test system: Human immunodeficiency virus 2; experiment: Antiviral activity against HIV 2 subtype A clinical isolate expressing 10I-17D-40D-43I-45K/R-46V-54M-64I/V-69K/R-71V/I-90M protease gene sequence from HIV2 infected patient plasma and PBMC obtained at T1 during compound treatment measured after 13 months; format: functional, organism-based; settings: Human immunodeficiency virus 2, subtype A; in short: as §1
[14] = test system: Human immunodeficiency virus 2; experiment: Antiviral activity against HIV 2 subtype B clinical isolate expressing 14Y-19P-61N-64V-71I-90M-95I protease gene sequence from HIV2 infected patient plasma and PBMC obtained at T2 during compound treatment measured after 3 months; format: functional, organism-based; settings: Human immunodeficiency virus 2, subtype B\r\n; in short: as §1
[15] = test system: Human immunodeficiency virus 2; experiment: Antiviral activity against HIV 2 subtype A clinical isolate expressing 10I-40D-43I-70K-82F-84V-85L-89V-90M-91T/L-98N/K protease gene sequence from HIV2 infected patient plasma and PBMC obtained at T1 during compound treatment measured after 13 months; format: functional, organism-based; settings: Human immunodeficiency virus 2, subtype A; in short: as §1
[16] = test system: Human immunodeficiency virus 2; experiment: Antiviral activity against HIV 2 subtype A clinical isolate expressing 54M-65E-71I-74N-90M protease gene sequence from HIV2 infected patient plasma and PBMC obtained at T1 during compound treatment measured after 13 months; format: functional, organism-based; settings: Human immunodeficiency virus 2, subtype A; in short: as §1
[17] = test system: Human immunodeficiency virus 2; experiment: Antiviral activity against HIV 2 subtype B clinical isolate expressing 14Y-61N-99L protease gene sequence from HIV2 infected patient plasma and PBMC obtained before compound treatment measured after 13 months; format: functional, organism-based; settings: Human immunodeficiency virus 2, subtype B\r\n; in short: as §1
[18] = test system: Human immunodeficiency virus 2; experiment: Antiviral activity against HIV 2 subtype B clinical isolate expressing 12Q-14R-17G/D-19P-61N-62I-92A protease gene sequence from HIV2 infected patient plasma and PBMC obtained before compound treatment measured after 13 months; format: functional, organism-based; settings: Human immunodeficiency virus 2, subtype B\r\n; in short: as §1

COC(=O)N[C@H](C(=O)N[C@@H](Cc1ccccc1)[C@@H](O)CN(Cc1ccc(-c2ccccn2)cc1)NC(=O)[C@@H](NC(=O)OC)C(C)(C)C)C(C)(C)C [ATAZANAVIR]
IC50 [1]: 1900 nM
IC90 [1]: 15000 nM
IC50 [2]: 40 nM
IC90 [2]: 200 nM
IC50 [3]: 2200 nM
IC90 [3]: 17000 nM
IC50 [4]: 30 nM
IC90 [4]: 100 nM
IC50 [5]: 100 nM
IC90 [5]: 500 nM
IC50 [6]: 7 nM
IC90 [6]: 30 nM
IC50 [7]: 40 nM
IC90 [7]: 300 nM
IC50 [8]: 300 nM
IC90 [8]: 2100 nM
IC50 [9]: 70 nM
IC90 [9]: 200 nM
IC50 [10]: 200 nM
IC90 [10]: 400 nM
IC50 [11]: 100 nM
IC90 [11]: 300 nM
IC50 [12]: 400 nM
IC90 [12]: 3000 nM
IC50 [13]: 200 nM
IC90 [13]: 1800 nM
IC50 [14]: 200 nM
IC90 [14]: 1400 nM
IC50 [15]: 40 nM
IC90 [15]: 1300 nM
IC50 [16]: 400 nM
IC90 [16]: 1800 nM
IC50 [17]: 60 nM
IC90 [17]: 300 nM
IC50 [18]: 30 nM
IC90 [18]: 300 nM

CC(C)CN(C[C@@H](O)[C@H](Cc1ccccc1)NC(=O)O[C@H]1CO[C@H]2OCC[C@H]21)S(=O)(=O)c1ccc(N)cc1 [DARUNAVIR]
IC50 [1]: 900 nM
IC90 [1]: 4700 nM
IC50 [2]: 4 nM
IC90 [2]: 20 nM
IC50 [3]: 500 nM
IC90 [3]: 3900 nM
IC50 [4]: 5 nM
IC90 [4]: 20 nM
IC50 [5]: 4 nM
IC90 [5]: 40 nM
IC50 [6]: 4 nM
IC90 [6]: 9 nM
IC50 [7]: 10 nM
IC90 [7]: 30 nM
IC50 [8]: 600 nM
IC90 [8]: 7300 nM
IC50 [9]: 9 nM
IC90 [9]: 30 nM
IC50 [10]: 4 nM
IC90 [10]: 20 nM
IC50 [11]: 4 nM
IC90 [11]: 30 nM
IC50 [12]: 1000 nM
IC90 [12]: 8100 nM
IC50 [13]: 800 nM
IC90 [13]: 3000 nM
IC50 [14]: 700 nM
IC90 [14]: 5100 nM
IC50 [15]: 500 nM
IC90 [15]: 2400 nM
IC50 [16]: 200 nM
IC90 [16]: 1400 nM
IC50 [17]: 2 nM
IC90 [17]: 10 nM
IC50 [18]: 10 nM
IC90 [18]: 50 nM

CC(C)(C)NC(=O)[C@@H]1CN(Cc2cccnc2)CCN1C[C@@H](O)C[C@@H](Cc1ccccc1)C(=O)N[C@H]1c2ccccc2C[C@H]1O [INDINAVIR]
IC50 [1]: 12000 nM
IC90 [1]: 99000 nM
IC50 [2]: 20 nM
IC90 [2]: 400 nM
IC50 [3]: 3800 nM
IC90 [3]: 30000 nM
IC50 [4]: 30 nM
IC90 [4]: 300 nM
IC50 [5]: 20 nM
IC90 [5]: 500 nM
IC50 [6]: 5 nM
IC90 [6]: 40 nM
IC50 [7]: 30 nM
IC90 [7]: 400 nM
IC50 [8]: 18000 nM
IC50 [9]: < 10 nM
IC90 [9]: < 10 nM
IC50 [10]: 4 nM
IC90 [10]: 20 nM
IC50 [11]: 4 nM
IC90 [11]: 100 nM
IC50 [12]: 11000 nM
IC90 [12]: 90000 nM
IC50 [13]: 200 nM
IC90 [13]: 3100 nM
IC50 [14]: 12000 nM
IC90 [14]: 95000 nM
IC50 [15]: 6400 nM
IC90 [15]: 51000 nM
IC50 [16]: 10000 nM
IC90 [16]: 82000 nM
IC50 [17]: 100 nM
IC90 [17]: 600 nM
IC50 [18]: 400 nM
IC90 [18]: 2600 nM

Cc1cccc(C)c1OCC(=O)N[C@@H](Cc1ccccc1)[C@@H](O)C[C@H](Cc1ccccc1)NC(=O)[C@H](C(C)C)N1CCCNC1=O [LOPINAVIR]
IC50 [1]: 3200 nM
IC90 [1]: 8700 nM
IC50 [2]: 20 nM
IC90 [2]: 80 nM
IC50 [3]: 200 nM
IC90 [3]: 1500 nM
IC50 [4]: 20 nM
IC90 [4]: 70 nM
IC50 [5]: 60 nM
IC90 [5]: 500 nM
IC50 [6]: 30 nM
IC90 [6]: 100 nM
IC50 [7]: 40 nM
IC90 [7]: 200 nM
IC50 [8]: 40 nM
IC90 [8]: 400 nM
IC50 [9]: 30 nM
IC90 [9]: 80 nM
IC50 [10]: 30 nM
IC90 [10]: 100 nM
IC50 [11]: 20 nM
IC90 [11]: 200 nM
IC50 [12]: 100 nM
IC90 [12]: 1100 nM
IC50 [13]: 1700 nM
IC90 [13]: 8500 nM
IC50 [14]: 100 nM
IC90 [14]: 900 nM
IC50 [15]: 100 nM
IC90 [15]: 800 nM
IC50 [16]: 400 nM
IC90 [16]: 3300 nM
IC50 [17]: 40 nM
IC90 [17]: 70 nM
IC50 [18]: 20 nM
IC90 [18]: 200 nM
